Values joined by “and” are separate entries in the source; they are usually repeats but may differ in a detail not shown here. Equal entries are not always repeated.
Key:
[1] = target: T1, Seed linoleate 13S-lipoxygenase-1 (Glycine max) (UniProt P08170); assay: In vitro inhibition of rabbit LDL oxidation by soybean lipoxygenase at 5 uM; type: functional
T1 sequence (whole entry): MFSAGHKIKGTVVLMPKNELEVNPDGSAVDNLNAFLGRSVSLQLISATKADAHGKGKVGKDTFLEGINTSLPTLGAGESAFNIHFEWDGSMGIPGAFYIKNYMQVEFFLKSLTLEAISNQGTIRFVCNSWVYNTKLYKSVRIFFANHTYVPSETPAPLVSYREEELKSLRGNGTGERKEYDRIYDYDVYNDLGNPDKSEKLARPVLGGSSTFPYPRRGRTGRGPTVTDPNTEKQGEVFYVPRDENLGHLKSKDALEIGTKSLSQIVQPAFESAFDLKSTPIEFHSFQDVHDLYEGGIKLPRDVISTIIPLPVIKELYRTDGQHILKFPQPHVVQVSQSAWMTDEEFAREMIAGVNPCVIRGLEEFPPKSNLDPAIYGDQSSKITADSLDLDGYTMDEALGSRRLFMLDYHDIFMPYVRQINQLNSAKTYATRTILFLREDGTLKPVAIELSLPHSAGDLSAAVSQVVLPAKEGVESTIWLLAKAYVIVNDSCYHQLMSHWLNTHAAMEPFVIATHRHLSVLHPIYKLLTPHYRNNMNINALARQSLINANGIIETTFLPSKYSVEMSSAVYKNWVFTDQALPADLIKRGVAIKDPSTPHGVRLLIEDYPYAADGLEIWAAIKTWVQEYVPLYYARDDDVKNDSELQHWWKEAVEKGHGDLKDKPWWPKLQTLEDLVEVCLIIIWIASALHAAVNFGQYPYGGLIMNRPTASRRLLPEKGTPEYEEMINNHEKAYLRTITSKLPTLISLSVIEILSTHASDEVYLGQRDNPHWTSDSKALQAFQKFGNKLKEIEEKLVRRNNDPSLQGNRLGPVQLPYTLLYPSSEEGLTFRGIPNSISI
Summary of the method: (§1)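 Compound added to rabbit LDL (Havel method), then soybean lipoxygenase type-IS at 40 μg/mL final. Incubated 24 h at 37 °C in a CO2 incubator. Oxidized LDL separated by gel-permeation chromatography, and fluorescence of the LDL fraction read at ex 360/em 430 nm. Expressed as percent of control.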

[2] = target: T1, Seed linoleate 13S-lipoxygenase-1 (Glycine max); assay: In vitro inhibition of rabbit LDL oxidation by soybean lipoxygenase at 0.5 uM; type: functional; summary of the method: as §1
[3] = target: Voltage-dependent L-type calcium channel subunit alpha-1C (Rattus norvegicus, UniProt P22002); assay: In vitro inhibition of K+ induced contractions of the isolated rat aorta.; type: functional, tissue-based
Rattus norvegicus = organism: Rattus norvegicus; assay: In vitro inhibition of veratridine induced rat myocardiac cell death.; type: functional
[4] = target: T1, Seed linoleate 13S-lipoxygenase-1 (Glycine max); assay: In vitro inhibition of rabbit LDL oxidation by soybean lipoxygenase.; type: functional; set-up: scale not given: the % may be the effect or the level left; summary of the method: as §1

Chain of Voltage-dependent L-type calcium channel subunit alpha-1C (P22002 whole entry): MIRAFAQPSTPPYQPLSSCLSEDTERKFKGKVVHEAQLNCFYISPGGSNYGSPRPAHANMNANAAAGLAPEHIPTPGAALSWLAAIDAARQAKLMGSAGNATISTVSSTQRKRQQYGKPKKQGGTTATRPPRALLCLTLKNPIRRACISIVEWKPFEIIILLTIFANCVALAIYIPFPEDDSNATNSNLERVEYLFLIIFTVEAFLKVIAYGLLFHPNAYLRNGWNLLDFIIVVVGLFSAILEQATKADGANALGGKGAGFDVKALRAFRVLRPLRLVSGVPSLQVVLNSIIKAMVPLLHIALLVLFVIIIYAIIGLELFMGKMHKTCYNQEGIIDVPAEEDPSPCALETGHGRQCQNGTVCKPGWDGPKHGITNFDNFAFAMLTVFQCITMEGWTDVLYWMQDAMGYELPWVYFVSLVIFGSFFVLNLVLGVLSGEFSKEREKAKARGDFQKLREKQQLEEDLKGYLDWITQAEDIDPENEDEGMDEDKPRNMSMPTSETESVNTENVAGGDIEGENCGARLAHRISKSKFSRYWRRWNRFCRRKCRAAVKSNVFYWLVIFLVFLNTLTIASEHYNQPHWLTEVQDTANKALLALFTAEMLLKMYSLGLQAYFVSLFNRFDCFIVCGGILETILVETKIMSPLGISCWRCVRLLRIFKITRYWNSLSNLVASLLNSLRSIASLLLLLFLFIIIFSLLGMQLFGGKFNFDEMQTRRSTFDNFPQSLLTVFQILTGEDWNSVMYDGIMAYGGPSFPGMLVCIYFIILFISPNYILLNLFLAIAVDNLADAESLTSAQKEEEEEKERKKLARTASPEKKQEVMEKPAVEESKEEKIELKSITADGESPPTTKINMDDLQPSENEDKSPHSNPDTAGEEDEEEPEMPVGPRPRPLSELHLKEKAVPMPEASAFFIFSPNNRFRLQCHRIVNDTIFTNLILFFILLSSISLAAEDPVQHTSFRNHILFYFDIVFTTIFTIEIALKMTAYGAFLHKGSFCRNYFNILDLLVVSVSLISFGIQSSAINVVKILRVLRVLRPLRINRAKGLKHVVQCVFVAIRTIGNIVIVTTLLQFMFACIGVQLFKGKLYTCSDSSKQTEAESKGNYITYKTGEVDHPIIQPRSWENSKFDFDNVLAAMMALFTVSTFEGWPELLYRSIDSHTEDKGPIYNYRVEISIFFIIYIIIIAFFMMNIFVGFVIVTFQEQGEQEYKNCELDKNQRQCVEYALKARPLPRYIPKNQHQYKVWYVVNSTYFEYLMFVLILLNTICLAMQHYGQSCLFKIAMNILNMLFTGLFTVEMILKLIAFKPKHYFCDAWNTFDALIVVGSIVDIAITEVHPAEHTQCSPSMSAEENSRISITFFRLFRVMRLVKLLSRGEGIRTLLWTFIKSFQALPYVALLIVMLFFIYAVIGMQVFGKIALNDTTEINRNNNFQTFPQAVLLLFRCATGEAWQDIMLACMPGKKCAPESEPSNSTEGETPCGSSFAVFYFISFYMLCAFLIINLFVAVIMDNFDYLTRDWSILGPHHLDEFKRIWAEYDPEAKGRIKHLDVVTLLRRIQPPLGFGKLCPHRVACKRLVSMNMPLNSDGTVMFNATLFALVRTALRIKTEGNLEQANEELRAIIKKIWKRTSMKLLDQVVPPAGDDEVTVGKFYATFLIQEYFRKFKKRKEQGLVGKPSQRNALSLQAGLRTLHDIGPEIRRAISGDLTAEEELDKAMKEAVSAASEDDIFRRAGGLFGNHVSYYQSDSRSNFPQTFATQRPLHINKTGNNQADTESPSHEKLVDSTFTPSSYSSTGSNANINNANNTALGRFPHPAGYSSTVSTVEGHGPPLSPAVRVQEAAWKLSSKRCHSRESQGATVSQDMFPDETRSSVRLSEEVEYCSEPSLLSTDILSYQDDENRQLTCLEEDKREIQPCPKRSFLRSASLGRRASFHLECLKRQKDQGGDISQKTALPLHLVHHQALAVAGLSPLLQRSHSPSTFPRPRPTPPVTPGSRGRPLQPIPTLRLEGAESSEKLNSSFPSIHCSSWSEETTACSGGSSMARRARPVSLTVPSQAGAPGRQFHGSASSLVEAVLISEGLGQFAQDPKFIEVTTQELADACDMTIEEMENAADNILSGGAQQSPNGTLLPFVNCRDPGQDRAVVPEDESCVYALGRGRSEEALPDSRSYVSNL

## Cc1c(C)c2c(c(C)c1O)CC[C@@](C)(CCC[C@H](C)CCC[C@H](C)CCCC(C)C)O2
[1]
  LDL oxidation remaining (% of control): 13.2%
[2]
  LDL oxidation, % of control: 60.2%

## COc1ccc(OCCN(C)CCCN2C(=O)CSC2c2cc(C(C)(C)C)c(O)c(C(C)(C)C)c2)cc1 (centres undefined)
[3]
  IC50: 230 nM

## CN(c1nc2ccccc2s1)C1CCN(CCCN2C(=O)CSC2c2cc(C(C)(C)C)c(O)c(C(C)(C)C)c2)CC1 (centres undefined)
[3]
  IC50: 230 nM
Rattus norvegicus
  IC>80: 1 µM
[1]
  LDL oxidation remaining (% of control): 4.9%
[2]
  LDL oxidation, % of control: 25.8%

## CC(C)(C)c1cc(C2SCC(=O)N2CCCN)cc(C(C)(C)C)c1O (centres undefined)
[3]
  IC50: 4400 nM

## COc1cc(OCCN(C)CCCN2C(=O)CSC2c2cc(C(C)(C)C)c(O)c(C(C)(C)C)c2)cc(OC)c1OC (centres undefined)
[3]
  IC50: 300 nM

## CNCCCN1C(=O)CSC1c1cc(C(C)(C)C)c(O)c(C(C)(C)C)c1 (centres undefined)
[3]
  IC50: 2400 nM

## COc1ccc(CN(C)CCCN2C(=O)CSC2c2cc(C(C)(C)C)c(O)c(C(C)(C)C)c2)cc1OC (centres undefined)
Rattus norvegicus
  IC>80: 1 µM

## CN(CCCN1C(=O)CSC1c1cc(C(C)(C)C)c(O)c(C(C)(C)C)c1)Cc1ccccc1 (centres undefined)
[3]
  IC50: 600 nM

## CN(CCCN1C(=O)CSC1c1cc(C(C)(C)C)c(O)c(C(C)(C)C)c1)Cc1ccc2c(c1)OCO2 (centres undefined)
[3]
  IC50: 250 nM

## COc1ccc([C@@H]2Sc3ccccc3N(CCN(C)C)C(=O)[C@@H]2OC(C)=O)cc1 [DILTIAZEM]
Rattus norvegicus
  IC>80: >10 µM
[1]
  LDL oxidation remaining (% of control): 111%
[2]
  LDL oxidation, % of control: 109%

## CN(CCCN1C(=O)CSC1c1cc(C(C)(C)C)c(O)c(C(C)(C)C)c1)CCOc1ccc2c(c1)OCO2 (centres undefined)
[3]
  IC50: 62 nM
Rattus norvegicus
  IC>80: 0.32 µM
[1]
  LDL oxidation remaining (% of control): 3%
[2]
  LDL oxidation, % of control: 12.9%

## COc1ccc(CCN(C)CCCN2C(=O)CSC2c2cc(C(C)(C)C)c(O)c(C(C)(C)C)c2)cc1OC (centres undefined)
[3]
  IC50: 93 nM
Rattus norvegicus
  IC>80: 1 µM
[1]
  LDL oxidation remaining (% of control): 0.6%
[2]
  LDL oxidation, % of control: 8.7%

## CN(c1nc2ccccc2s1)C1CCN(CCCCOc2ccc(F)cc2)CC1
[3]
  IC50: 760 nM
Rattus norvegicus
  IC>80: 0.032 µM

## CN(CCCN1C(=O)CSC1c1cc(C(C)(C)C)c(O)c(C(C)(C)C)c1)CC1CC1 (centres undefined)
[3]
  IC50: 1200 nM

## COc1ccc(OCCN(C)CCCN2C(=O)CSC2c2cc(C(C)(C)C)c(O)c(C(C)(C)C)c2)cc1OC (centres undefined)
[3]
  IC50: 180 nM
Rattus norvegicus
  IC>80: 1 µM

## CC(C)(C)c1cc(C2SCC(=O)N2CCCN2CCC(Cc3ccccc3)CC2)cc(C(C)(C)C)c1O (centres undefined)
[3]
  IC50: 210 nM
Rattus norvegicus
  IC>80: 0.32 µM

## COc1cc2c(cc1OC)CN(CCCN1C(=O)CSC1c1cc(C(C)(C)C)c(O)c(C(C)(C)C)c1)CC2 (centres undefined)
[3]
  IC50: 200 nM
Rattus norvegicus
  IC>80: 1 µM

## CN(CCCN1C(=O)CSC1c1cc(C(C)(C)C)c(O)c(C(C)(C)C)c1)CC(O)COc1ccc2c(c1)OCO2 (centres undefined)
[3]
  IC50: 430 nM

## CCOCCN(C)CCCN1C(=O)CSC1c1cc(C(C)(C)C)c(O)c(C(C)(C)C)c1 (centres undefined)
[3]
  IC50: 840 nM

## CN(CCCN1C(=O)CSC1c1cc(C(C)(C)C)c(O)c(C(C)(C)C)c1)CC(O)COc1ccccc1 (centres undefined)
[3]
  IC50: 420 nM

## Cc1cc(C(C)(C)C)c(O)c(C(C)(C)C)c1
[4]
  Control: 19.7% and 0.9%

## CN(C)CCCN1C(=O)CSC1c1cc(C(C)(C)C)c(O)c(C(C)(C)C)c1 (centres undefined)
[3]
  IC50: 1500 nM

## CN(C)CCN(C)CCCN1C(=O)CSC1c1cc(C(C)(C)C)c(O)c(C(C)(C)C)c1 (centres undefined)
[3]
  IC50: 1700 nM
